Values after ≈ are worked out from the molar mass of the structure shown. Active and inactive are the calls of the source. The rule behind the calls is not given here.
Columns and labels:
Nocardia farcinica [1] = assay: Antimicrobial activity against amikacin-susceptible Nocardia farcinica IFM 10152 after 3 days by broth microdilution method; format: functional
Method in brief: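 Broth microdilution in BHI medium, final inoculum 10^4 CFU/ml. Host strain carried empty pNV19 vector. Cells incubated with serial aminoglycoside concentrations at 37°C for 3 days. MIC read from OD600.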

Nocardia farcinica [2] = assay: Antimicrobial activity against amikacin-resistant Nocardia farcinica IFM 10580 after 3 days by broth microdilution method; format: functional
Method in brief: (§1)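 Broth microdilution in BHI medium with a range of aminoglycosides. Cells were incubated at 37°C, OD600 was measured, and the MIC was read on day 3 of incubation.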

Nocardia farcinica [3] = assay: Antimicrobial activity against amikacin-susceptible Nocardia farcinica IFM 10152 harboring 16s rRNA A1408G mutant after 5 days by broth microdilution method; format: functional
Method in brief: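 Broth microdilution in BHI medium across several aminoglycosides. Cells were held at 37°C and MIC was determined from OD600 on day 5 of incubation.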

Nocardia farcinica [4] = assay: Antimicrobial activity against amikacin-susceptible Nocardia farcinica IFM 10152 harboring 16s rRNA A1408G mutant after 3 days by broth microdilution method; format: functional; method in brief: as §1
Nocardia farcinica [5] = assay: Antimicrobial activity against amikacin-susceptible Nocardia farcinica isolate IFM 10152-M2 assessed as cell growth at 1024 ug/ml after 24 hrs
Nocardia farcinica [6] = assay: Antimicrobial activity against amikacin-susceptible Nocardia farcinica IFM 10152-M2 expressing rrnA A1408G and rrnC A1408G mutant genes after 3 days by broth microdilution method; format: functional; conditions: IFM 10152-M2, 72 h; method in brief: as §1
Nocardia farcinica [7] = assay: Antimicrobial activity against amikacin-susceptible Nocardia farcinica IFM 10152-M3 expressing rrnA A1408G, rrnB A1408G and rrnC A1408G mutant genes after 3 days by broth microdilution method; format: functional; conditions: IFM 10152-M3, 72 h; method in brief: as §1
Nocardia farcinica [8] = assay: Antimicrobial activity against amikacin-susceptible Nocardia farcinica isolate IFM 10152-M3 assessed as cell growth at 1024 ug/ml at <12 hrs; format: functional, organism-based
Nocardia farcinica [9] = assay: Antimicrobial activity against amikacin-susceptible Nocardia farcinica isolate IFM 10152-M2 assessed as cell growth at 1024 ug/ml after 24 hrs; format: functional, organism-based
Nocardia farcinica [10] = assay: Antimicrobial activity against amikacin-susceptible Nocardia farcinica IFM 10152-M2 expressing wild type rrnB gene and plasmid encoded rrnA A1408G and rrnC A1408G mutant genes after 3 days by broth microdilution method; format: functional; conditions: IFM 10152-M2, 72 h; method in brief: as §1
Nocardia farcinica [11] = assay: Antimicrobial activity against amikacin-resistant Nocardia farcinica IFM 10580 assessed as cell growth at 1024 ug/ml at <12 hrs; format: functional, organism-based
Method in brief: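 Cells were cultured in the presence of 1,024 μg/ml amikacin and growth was followed over time.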

| Molecule | MIC (Nocardia farcinica [1]; IFM 10152, 72 h) [µg/mL] | MIC (Nocardia farcinica [2]; IFM 10580, 72 h) [µg/mL] | MIC (Nocardia farcinica [3]; IFM 10152, 120 h) [µg/mL] | MIC (Nocardia farcinica [4]; IFM 10152, 72 h) [µg/mL] | further results |
| --- | --- | --- | --- | --- | --- |
| NC[C@H]1O[C@H](O[C@H]2[C@H](O)[C@@H](O[C@H]3O[C@H](CO)[C@@H](O)[C@H](N)[C@H]3O)[C@H](N)C[C@@H]2N)[C@H](N)C[C@@H]1O [TOBRAMYCIN] | 32 (≈ 68.4 µM) | > 1020 | > 1020 | 64 (≈ 137 µM) |  |
| CN[C@@H]1[C@H](O[C@H]2[C@H](O[C@H]3[C@H](O)[C@@H](O)[C@H](N=C(N)N)[C@@H](O)[C@@H]3N=C(N)N)O[C@@H](C)[C@]2(O)C=O)O[C@@H](CO)[C@H](O)[C@H]1O [STREPTOMYCIN] | 64 (≈ 110 µM) | 128 (≈ 220 µM) | 128 (≈ 220 µM) | 64 (≈ 110 µM) |  |
| CCN[C@@H]1C[C@H](N)[C@@H](O[C@H]2OC(CN)=CC[C@H]2N)[C@H](O)[C@H]1O[C@H]1OC[C@](C)(O)[C@H](NC)[C@H]1O [NETILMICIN] | < 1 | > 1020 | 32 (≈ 67.3 µM) | 4 (≈ 8.41 µM) |  |
| GENTAMICIN |  |  |  |  | MIC (Nocardia farcinica [1]): 64 µg/mL; MIC (Nocardia farcinica [2]): > 1020 µg/mL; MIC (Nocardia farcinica [3]): > 1020 µg/mL; MIC (Nocardia farcinica [4]): 256 µg/mL |
| NC[C@H]1O[C@H](O[C@H]2[C@H](O)[C@@H](O[C@H]3O[C@H](CO)[C@@H](O)[C@H](N)[C@H]3O)[C@H](N)C[C@@H]2N)[C@H](O)[C@@H](O)[C@@H]1O [KANAMYCIN] | 256 (≈ 528 µM) | > 1020 | > 1020 | > 1020 |  |
| CN[C@H]1C[C@@H](N)[C@H](O)[C@@H](O[C@@H]2O[C@H](CO)[C@H](O)[C@H]3O[C@@]4(O[C@H]23)O[C@H]([C@H](N)CO)[C@H](O)[C@H](O)[C@H]4O)[C@@H]1O | 32 (≈ 60.7 µM) | 32 (≈ 60.7 µM) | 32 (≈ 60.7 µM) | 32 (≈ 60.7 µM) |  |
| CN[C@@H]1[C@@H](O)[C@@H](O[C@@H]2[C@@H](O)[C@H](O[C@H]3O[C@H](CN)[C@@H](O)[C@H](O)[C@H]3O)[C@@H](N)C[C@H]2NC(=O)[C@@H](O)CN)OC[C@]1(C)O [ISEPAMICIN] | < 1 | > 1020 | 128 (≈ 225 µM) | 16 (≈ 28.1 µM) |  |
| NC[C@H]1O[C@H](O[C@H]2[C@H](O[C@@H]3O[C@H](CO)[C@@H](O)[C@H]3O)[C@@H](O)[C@H](N)C[C@@H]2N)[C@H](N)[C@@H](O)[C@@H]1O [RIBOSTAMYCIN] | 256 (≈ 563 µM) | > 1020 | > 1020 | > 1020 |  |
| CN[C@@H]1[C@@H](O[C@H]2O[C@H](CO)[C@@H](N)[C@H](O)[C@H]2O)OC2C[C@@H](N)[C@@H](O[C@H]3[C@H](O)[C@@H](O)[C@H](N)C[C@@H]3N)OC2[C@@H]1O (some centres undefined) [APRAMYCIN] | 32 (≈ 59.3 µM) | > 1020 | 256 (≈ 474 µM) | 64 (≈ 119 µM) |  |
| NC[C@@H]1O[C@H](O[C@H]2[C@@H](O)[C@H](O[C@@H]3[C@@H](O)[C@H](N)C[C@H](N)[C@H]3O[C@H]3O[C@H](CO)[C@@H](O)[C@H](O)[C@H]3N)O[C@@H]2CO)[C@H](N)[C@@H](O)[C@@H]1O [PAROMOMYCIN] | 8 (≈ 13 µM) | > 1020 | > 1020 | > 1020 |  |
| NCC[C@H](O)C(=O)N[C@@H]1C[C@H](N)[C@@H](O[C@H]2O[C@H](CN)[C@@H](O)[C@H](O)[C@H]2O)[C@H](O)[C@H]1O[C@H]1O[C@H](CO)[C@@H](O)[C@H](N)[C@H]1O [AMIKACIN] | < 1 | > 1020 | > 1020 | 64 (≈ 109 µM) | Activity (Nocardia farcinica [5]): inactive; MIC (Nocardia farcinica [6]): < 1 µg/mL; MIC (Nocardia farcinica [7]): > 1020 µg/mL; Activity (Nocardia farcinica [8]): inactive; Activity (Nocardia farcinica [9]): inactive; MIC (Nocardia farcinica [10]): > 1020 µg/mL; Activity (Nocardia farcinica [11]): inactive |
| NCC[C@H](O)C(=O)N[C@@H]1C[C@H](N)[C@@H](O[C@H]2O[C@H](CN)CC[C@H]2N)[C@H](O)[C@H]1O[C@H]1O[C@H](CO)[C@@H](O)[C@H](N)[C@H]1O [ARBEKACIN] | < 1 | > 1020 | > 1020 | 2 (≈ 3.62 µM) |  |
| NC[C@@H]1O[C@H](O[C@H]2[C@@H](O)[C@H](O[C@@H]3[C@@H](O)[C@H](N)C[C@H](N)[C@H]3O[C@H]3O[C@H](CN)[C@@H](O)[C@H](O)[C@H]3N)O[C@@H]2CO)[C@H](N)[C@@H](O)[C@@H]1O [FRAMYCETIN] | 16 (≈ 26 µM) | > 1020 | > 1020 | > 1020 |  |

Source: ChEMBL document CHEMBL1255473, “Homozygous triplicate mutations in three 16S rRNA genes responsible for high-level aminoglycoside resistance in Nocardia farcinica clinical isolates from a Canada-wide bovine mastitis epizootic” (2010)
